Measured values from ChEMBL document CHEMBL2040751, “Discovery of PF-04449913, a Potent and Orally Bioavailable Inhibitor of Smoothened” (ACS Med Chem Lett, 2012).
Values after ≈ are worked out from the molar mass of the structure shown.

Columns and labels:
Protein smoothened = Protein smoothened (Mus musculus, UniProt P56726); assay: Inhibition of Smo in mouse C3H10T1/2 cells using human recombinant SHH assessed as effect on SMO/SHH transient transcriptional activation after 20 hrs by Gli-luciferase reporter assay; assay type: cell-based, C3H 10T1/2
[1] = target: Protein smoothened (Mus musculus) (UniProt P56726); assay: Potency ratio, ratio of IC50 for compound to IC50 for compound 1 in mouse C3H10T1/2 cells by SMO/SHH transient transcriptional activation based Gli-luciferase reporter assay; assay type: cell-based; settings: C3H 10T1/2
[2] = Lipophilicity, log D of the compound; assay type: physicochemical; settings: octanol/water
[3] = Fraction unbound in rat liver microsomes; assay type: ADME, Microsome
[4] = Fraction unbound in dog liver microsomes; assay type: ADME, Canis lupus familiaris, Microsome
[5] = Fraction unbound in human liver microsomes; assay type: ADME, Microsome
Cytochrome P450 1A2 = target: T1, Cytochrome P450 1A2 (Homo sapiens, UniProt P05177); assay: Inhibition of CYP1A2; assay type: ADME
T1 sequence (P05177 whole entry): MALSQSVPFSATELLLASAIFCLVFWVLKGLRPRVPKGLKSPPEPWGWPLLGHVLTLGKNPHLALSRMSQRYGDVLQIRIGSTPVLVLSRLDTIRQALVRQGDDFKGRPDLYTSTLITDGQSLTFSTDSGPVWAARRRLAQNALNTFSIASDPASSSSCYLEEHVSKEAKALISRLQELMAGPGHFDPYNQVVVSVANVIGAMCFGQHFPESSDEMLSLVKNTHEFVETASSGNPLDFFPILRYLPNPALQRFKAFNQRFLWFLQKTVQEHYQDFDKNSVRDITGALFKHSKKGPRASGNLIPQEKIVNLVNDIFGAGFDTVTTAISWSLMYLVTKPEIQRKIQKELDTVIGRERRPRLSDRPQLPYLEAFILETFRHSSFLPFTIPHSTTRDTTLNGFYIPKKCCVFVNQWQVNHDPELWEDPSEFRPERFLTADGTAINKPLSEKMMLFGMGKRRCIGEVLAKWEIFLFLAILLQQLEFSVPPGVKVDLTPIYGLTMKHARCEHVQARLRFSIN

Cytochrome P450 2C8 = target: T2, Cytochrome P450 2C8 (Homo sapiens, UniProt P10632); assay: Inhibition of CYP2C8; assay type: ADME
T2 sequence (P10632 whole entry): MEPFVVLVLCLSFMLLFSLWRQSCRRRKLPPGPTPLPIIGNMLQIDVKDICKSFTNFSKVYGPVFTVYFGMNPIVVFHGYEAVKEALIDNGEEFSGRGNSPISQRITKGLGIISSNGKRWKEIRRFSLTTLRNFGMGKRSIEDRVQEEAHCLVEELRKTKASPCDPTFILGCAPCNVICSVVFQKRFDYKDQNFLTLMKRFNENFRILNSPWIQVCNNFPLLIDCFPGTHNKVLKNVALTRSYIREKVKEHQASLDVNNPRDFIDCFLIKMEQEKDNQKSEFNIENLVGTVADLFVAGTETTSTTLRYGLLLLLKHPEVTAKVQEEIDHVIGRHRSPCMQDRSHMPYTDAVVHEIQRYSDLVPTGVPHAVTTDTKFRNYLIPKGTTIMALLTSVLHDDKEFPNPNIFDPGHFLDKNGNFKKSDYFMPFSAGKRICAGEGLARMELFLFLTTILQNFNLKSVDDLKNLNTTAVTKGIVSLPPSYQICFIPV

Cytochrome P450 2C9 = Cytochrome P450 2C9 (Homo sapiens, UniProt P11712); assay: Inhibition of CYP2C9; assay type: ADME
Cytochrome P450 2C19 = Cytochrome P450 2C19 (Homo sapiens, UniProt P33261); assay: Inhibition of CYP2C19; assay type: ADME
Cytochrome P450 2D6 = Cytochrome P450 2D6 (Homo sapiens, UniProt P10635); assay: Inhibition of CYP2D6; assay type: ADME
Cytochrome P450 3A4 = Cytochrome P450 3A4 (Homo sapiens, UniProt P08684); assay: Inhibition of CYP3A4; assay type: ADME
[6] = Dissociation constant, pKa of the compound; assay type: physicochemical
[7] = Percentage unbound in rat plasma; assay type: ADME, cell-free
[8] = Percentage unbound in dog plasma; assay type: ADME, cell-free, Canis lupus familiaris
[9] = Percentage unbound in human plasma; assay type: ADME, cell-free
[10] = Apparent permeability of the compound across apical to basolateral side in human Caco2 cells; assay type: ADME, cell-based; settings: Caco-2
[11] = Apparent permeability of the compound across basolateral to apical side in human Caco2 cells; assay type: ADME, cell-based; settings: Caco-2
Salmonella typhimurium = assay: Induction of genotoxicity in Salmonella typhimurium by Ames test; assay type: toxicity, organism-based; settings: salmonella enterica subsp. enterica serovar typhimurium
[12] = Induction of genotoxicity in micronucleus by micronucleus test
[13] = Volume of distribution at steady state in rat at 1 mg/kg, iv and 1 mg/kg, po; assay type: ADME, organism-based; settings: in vivo, read-out: Vdss
Procedure, shortened: (§1)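 Rats received 1 mg/kg IV as a solution in 10% EtOH/20% PEG400/70% PBS. A separate group received 1 mg/kg orally in methylcellulose in water.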

[14] = Half life in rat at 1 mg/kg, iv and 1 mg/kg, po; assay type: ADME, organism-based; settings: in vivo; procedure, shortened: as §1
[15] = Volume of distribution at steady state in dog at 0.5 mg/kg, iv and 3 mg/kg, po; assay type: ADME, organism-based, Canis lupus familiaris; settings: in vivo, read-out: Vdss
Procedure, shortened: (§2)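 In dogs, the IV dose was 0.5 mg/kg in solution in 10% EtOH/20% PEG400/70% PBS. The oral dose was 3 mg/kg in methylcellulose in water.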

[16] = Half life in dog at 0.5 mg/kg, iv and 3 mg/kg, po; assay type: ADME, organism-based, Canis lupus familiaris; settings: in vivo; procedure, shortened: as §2
[17] = Clearance in dog at 0.5 mg/kg, iv and 3 mg/kg, po; assay type: ADME, organism-based, Canis lupus familiaris; settings: in vivo; procedure, shortened: as §2
[18] = Oral bioavailability in dog at 3 mg/kg; assay type: ADME, organism-based, Canis lupus familiaris; settings: in vivo; procedure, shortened: as §2
[19] = Clearance in rat at 1 mg/kg, iv and 1 mg/kg, po; assay type: ADME, organism-based; settings: in vivo; procedure, shortened: as §1
[20] = Oral bioavailability in rat at 1 mg/kg; assay type: ADME, organism-based; settings: in vivo; procedure, shortened: as §1
[21] = Intrinsic clearance in rat microsomes; assay type: ADME, Microsome
[22] = Intrinsic clearance in dog microsomes; assay type: ADME, Canis lupus familiaris, Microsome
[23] = Intrinsic clearance in human microsomes; assay type: ADME, Microsome
[24] = Plasma clearance in rat at 2 mg/kg, iv dosed in 20% PEG400/80% H2O; assay type: ADME, organism-based; set-up: dose 2 mg/kg, route intravenous
Procedure, shortened: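 Single IV dose of 2 mg/kg formulated in 20% PEG400/80% H2O. Plasma clearance was determined.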

[25] = Plasma clearance in dog; assay type: ADME, organism-based, Canis lupus familiaris
[26] = Oral bioavailability in dog at 5 mg/kg; assay type: ADME, organism-based, Canis lupus familiaris; settings: in vivo
[27] = Fraction absorbed in dog at 5 mg/kg, po; assay type: ADME, organism-based, Canis lupus familiaris; set-up: dose 5 mg/kg, route oral; settings: in vivo
[28] = Drug excretion in rat bile at 2 mg/kg, iv; assay type: ADME, organism-based; set-up: dose 2 mg/kg, route intravenous; settings: read-out: Drug excretion
[29] = Drug excretion in rat urine at 2 mg/kg, iv; assay type: ADME, organism-based; set-up: dose 2 mg/kg, route intravenous; settings: read-out: Drug excretion
[30] = Free intrinsic clearance in human microsomes; assay type: ADME, Microsome
[31] = Aqueous solubility of the compound; assay type: physicochemical; settings: buffer
[32] = Chemical solubility of the compound in PBS at pH 6.5; assay type: physicochemical
[33] = Chemical solubility of the compound in SGN at pH 1.2; assay type: physicochemical
[34] = Oral bioavailability in rat at 5 mg/kg dosed in 0.5% methylcellulose in water; assay type: ADME, organism-based; settings: in vivo
Procedure, shortened: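 Oral dosing at 5 mg/kg, formulated in 0.5% methylcellulose in water.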

Sequence of Protein smoothened (Mus musculus) (P56726 whole entry): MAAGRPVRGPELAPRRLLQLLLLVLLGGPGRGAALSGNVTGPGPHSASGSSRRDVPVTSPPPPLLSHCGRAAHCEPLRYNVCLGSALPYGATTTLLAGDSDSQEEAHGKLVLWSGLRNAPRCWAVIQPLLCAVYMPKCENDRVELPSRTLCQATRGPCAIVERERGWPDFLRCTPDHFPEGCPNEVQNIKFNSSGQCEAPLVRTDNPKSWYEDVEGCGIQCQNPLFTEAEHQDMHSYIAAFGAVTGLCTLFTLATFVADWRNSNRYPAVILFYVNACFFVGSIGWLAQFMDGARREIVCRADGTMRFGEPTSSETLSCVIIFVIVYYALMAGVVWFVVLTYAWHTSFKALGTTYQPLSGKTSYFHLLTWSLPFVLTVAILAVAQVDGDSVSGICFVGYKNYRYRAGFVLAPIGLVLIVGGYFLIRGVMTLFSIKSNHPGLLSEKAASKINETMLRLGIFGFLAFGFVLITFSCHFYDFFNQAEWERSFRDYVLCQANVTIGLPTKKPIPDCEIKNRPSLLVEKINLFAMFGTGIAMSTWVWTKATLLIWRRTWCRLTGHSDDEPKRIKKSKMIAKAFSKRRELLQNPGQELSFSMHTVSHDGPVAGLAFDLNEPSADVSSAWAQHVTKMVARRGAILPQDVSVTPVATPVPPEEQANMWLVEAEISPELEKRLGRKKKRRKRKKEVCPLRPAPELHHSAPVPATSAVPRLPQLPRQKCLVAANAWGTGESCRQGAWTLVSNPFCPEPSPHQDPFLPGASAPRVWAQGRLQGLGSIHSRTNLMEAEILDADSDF
Sequence of Protein smoothened (P56726 whole entry): as above
Sequence of Cytochrome P450 2C9 (P11712 whole entry): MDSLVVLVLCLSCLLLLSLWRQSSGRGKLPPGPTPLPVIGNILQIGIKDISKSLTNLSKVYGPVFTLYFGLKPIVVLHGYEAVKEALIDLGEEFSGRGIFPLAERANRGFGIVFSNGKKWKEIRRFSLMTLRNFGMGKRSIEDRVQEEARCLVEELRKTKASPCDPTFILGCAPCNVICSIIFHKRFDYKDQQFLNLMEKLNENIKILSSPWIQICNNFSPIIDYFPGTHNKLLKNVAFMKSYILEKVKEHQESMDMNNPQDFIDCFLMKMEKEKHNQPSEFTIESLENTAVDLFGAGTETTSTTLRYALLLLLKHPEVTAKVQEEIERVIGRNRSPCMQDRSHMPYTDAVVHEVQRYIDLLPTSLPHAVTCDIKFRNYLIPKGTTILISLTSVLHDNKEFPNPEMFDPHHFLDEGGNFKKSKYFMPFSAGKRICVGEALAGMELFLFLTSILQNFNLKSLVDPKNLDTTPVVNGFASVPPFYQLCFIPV
Sequence of Cytochrome P450 3A4 (P08684 whole entry): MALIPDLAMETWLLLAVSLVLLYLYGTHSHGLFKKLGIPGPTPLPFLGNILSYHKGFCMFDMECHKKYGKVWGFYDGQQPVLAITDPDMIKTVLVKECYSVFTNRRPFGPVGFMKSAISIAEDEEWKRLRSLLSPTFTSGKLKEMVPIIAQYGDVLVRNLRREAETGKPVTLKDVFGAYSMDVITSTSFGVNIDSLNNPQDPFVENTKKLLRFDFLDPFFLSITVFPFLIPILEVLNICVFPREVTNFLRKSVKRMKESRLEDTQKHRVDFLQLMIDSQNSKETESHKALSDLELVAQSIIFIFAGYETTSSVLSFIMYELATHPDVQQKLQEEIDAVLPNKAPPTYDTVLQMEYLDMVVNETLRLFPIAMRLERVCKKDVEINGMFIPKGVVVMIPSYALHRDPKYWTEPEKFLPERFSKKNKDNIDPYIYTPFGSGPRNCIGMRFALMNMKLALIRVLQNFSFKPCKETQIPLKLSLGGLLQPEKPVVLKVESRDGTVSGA
Sequence of Cytochrome P450 2C19 (P33261 whole entry): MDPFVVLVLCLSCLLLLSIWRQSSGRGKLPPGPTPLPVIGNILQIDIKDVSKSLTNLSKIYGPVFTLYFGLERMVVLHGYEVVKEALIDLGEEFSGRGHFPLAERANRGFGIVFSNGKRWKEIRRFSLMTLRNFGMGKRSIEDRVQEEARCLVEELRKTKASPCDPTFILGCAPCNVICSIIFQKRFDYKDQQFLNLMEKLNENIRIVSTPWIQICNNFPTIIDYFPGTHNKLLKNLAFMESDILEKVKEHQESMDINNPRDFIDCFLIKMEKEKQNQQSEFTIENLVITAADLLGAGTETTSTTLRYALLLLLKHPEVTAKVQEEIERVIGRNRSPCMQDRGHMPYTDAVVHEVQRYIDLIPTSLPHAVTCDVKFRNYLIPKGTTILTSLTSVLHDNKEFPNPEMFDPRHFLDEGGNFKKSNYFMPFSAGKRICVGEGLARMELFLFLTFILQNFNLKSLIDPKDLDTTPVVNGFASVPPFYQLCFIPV
Sequence of Cytochrome P450 2D6 (P10635 whole entry): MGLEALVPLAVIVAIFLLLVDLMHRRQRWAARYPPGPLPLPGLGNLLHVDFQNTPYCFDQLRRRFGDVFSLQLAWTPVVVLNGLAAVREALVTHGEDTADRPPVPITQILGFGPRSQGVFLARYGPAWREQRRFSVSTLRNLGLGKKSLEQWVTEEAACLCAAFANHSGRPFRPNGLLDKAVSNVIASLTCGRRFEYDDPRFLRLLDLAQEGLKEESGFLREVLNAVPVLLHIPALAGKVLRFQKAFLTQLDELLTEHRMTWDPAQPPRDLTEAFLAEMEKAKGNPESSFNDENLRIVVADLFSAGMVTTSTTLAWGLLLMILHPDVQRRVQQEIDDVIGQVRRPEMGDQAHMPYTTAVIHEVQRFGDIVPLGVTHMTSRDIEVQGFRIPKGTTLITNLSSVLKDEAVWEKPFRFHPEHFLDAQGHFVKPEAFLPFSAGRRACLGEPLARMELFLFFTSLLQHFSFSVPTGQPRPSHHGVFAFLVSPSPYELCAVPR

Compound: CN1CC[C@@H](NC(=O)Nc2cccc(C#N)c2)C[C@@H]1c1nc2ccccc2[nH]1
- IC50 (Protein smoothened): 72 nM
- Ratio IC50 [1]: > 50

Compound: CN1CC[C@@H](NC(=O)Nc2ccc(Cl)cc2)C[C@@H]1c1nc2ccccc2[nH]1
- IC50 (Protein smoothened): 20 nM
- Ratio IC50 [1]: > 50

Compound: CN1CC[C@@H](NC(=O)Nc2ccc(C#N)cc2)C[C@@H]1c1nc2ccccc2[nH]1 [GLASDEGIB]
- IC50 (Protein smoothened): 5 nM
- logD [2]: 2.48
- fraction unbound [3]: 0.57
- fraction unbound [4]: 0.54
- fraction unbound [5]: 0.61
- IC50 (Cytochrome P450 1A2): > 30000 nM
- IC50 (Cytochrome P450 2C8): > 30000 nM
- IC50 (Cytochrome P450 2C9): > 30000 nM
- IC50 (Cytochrome P450 2C19): > 30000 nM
- IC50 (Cytochrome P450 2D6): > 30000 nM
- IC50 (Cytochrome P450 3A4): > 30000 nM
- pKa [6]: 6
- fraction unbound [7]: 0.109
- fraction unbound [8]: 0.141
- fraction unbound [9]: 0.091
- Papp A→B [10]: 5.98 ×10⁻⁶ cm/s
- Papp B→A [11]: 15.6 ×10⁻⁶ cm/s
- Activity (Salmonella typhimurium): Non-toxic
- Activity [12]: Non-toxic
- Vd [13]: 4.8 L/kg
- half-life [14]: 1.4 h
- Vd [15]: 4.3 L/kg
- half-life [16]: 2.9 h
- clearance [17]: 3.9 mL/min/kg
- bioavailability [18]: 68%
- clearance [19]: 31 mL/min/kg
- bioavailability [20]: 33%
- CLint scaled [21]: 67 mL/min/kg
- CLint scaled [22]: < 14 mL/min/kg
- CLint scaled [23]: 6.3 mL/min/kg

Compound: CN1CC[C@@H](NC(=O)Nc2ccccc2)C[C@@H]1c1nc2ccccc2[nH]1
- IC50 (Protein smoothened): 103 nM
- Ratio IC50 [1]: > 50

Compound: CN1CC[C@@H](NC(=O)Nc2ccc(C(F)(F)F)cc2)C[C@@H]1c1nc2ccccc2[nH]1
- IC50 (Protein smoothened): 5 nM
- Ratio IC50 [1]: > 50

Compound: CN1CC[C@@H](NC(=O)Nc2ccc(C#N)cc2)C[C@@H]1c1nc2ccccc2[nH]1
- Ratio IC50 [1]: > 50

Compound: CN1CC[C@@H](NC(=O)Nc2cccnc2)C[C@@H]1c1nc2ccccc2[nH]1
- IC50 (Protein smoothened): 191 nM
- Ratio IC50 [1]: > 50

Compound: CN1CC[C@@H](NC(=O)c2ccc3c(c2)OCCO3)C[C@@H]1c1nc2ccccc2[nH]1
- IC50 (Protein smoothened): 43 nM
- clearance [24]: > 70 mL/min/kg
- clearance [25]: 18 mL/min/kg
- bioavailability [26]: 33%
- Fa [27]: > 50%
- dose excreted [28]: < 5%
- dose excreted [29]: < 5%
- Ratio IC50 [1]: 9

Compound: COc1ccc(NC(=O)N[C@@H]2CCN(C)[C@@H](c3nc4ccccc4[nH]3)C2)cc1
- IC50 (Protein smoothened): 35 nM
- Ratio IC50 [1]: > 50

Compound: O=C(Nc1cccc(-c2nc3ccccc3[nH]2)c1)c1ccc2c(c1)OCCO2
- IC50 (Protein smoothened): 5 nM
- CL free [30]: 0.314 mL/min/kg
- solubility [31]: 0.1 µg/mL (≈ 0.269 µM)
- clearance [24]: 25 mL/min/kg
- fraction unbound [7]: < 0.01
- fraction unbound [8]: < 0.01
- fraction unbound [9]: < 0.01

Compound: CN1CC[C@@H](NC(=O)Nc2ccc(C#N)cc2)C[C@@H]1c1nc2ccccc2[nH]1.Cl.O
- solubility [31]: 20 µg/mL
- solubility [32]: 1150 µg/mL
- solubility [33]: > 69000 µg/mL

Compound: CN1CC[C@@H](NC(=O)Nc2ccc3c(c2)OCCO3)C[C@@H]1c1nc2ccccc2[nH]1
- IC50 (Protein smoothened): 45 nM
- Ratio IC50 [1]: > 50

Compound: O=C(N[C@@H]1CCC[C@H](c2nc3ccccc3[nH]2)C1)c1ccc2c(c1)OCCO2
- IC50 (Protein smoothened): 88 nM
- solubility [31]: 37 µg/mL (≈ 98 µM)
- clearance [24]: 33 mL/min/kg
- bioavailability [34]: 4%
- Papp A→B [10]: 85 ×10⁻⁶ cm/s
- Papp B→A [11]: 65 ×10⁻⁶ cm/s
- Ratio IC50 [1]: 18
